Each structure is given as a SMILES string.

The target in assay [1] is T1, rat IDE (Rattus norvegicus, UniProt P35559).
T1 sequence (P35559 1-1019): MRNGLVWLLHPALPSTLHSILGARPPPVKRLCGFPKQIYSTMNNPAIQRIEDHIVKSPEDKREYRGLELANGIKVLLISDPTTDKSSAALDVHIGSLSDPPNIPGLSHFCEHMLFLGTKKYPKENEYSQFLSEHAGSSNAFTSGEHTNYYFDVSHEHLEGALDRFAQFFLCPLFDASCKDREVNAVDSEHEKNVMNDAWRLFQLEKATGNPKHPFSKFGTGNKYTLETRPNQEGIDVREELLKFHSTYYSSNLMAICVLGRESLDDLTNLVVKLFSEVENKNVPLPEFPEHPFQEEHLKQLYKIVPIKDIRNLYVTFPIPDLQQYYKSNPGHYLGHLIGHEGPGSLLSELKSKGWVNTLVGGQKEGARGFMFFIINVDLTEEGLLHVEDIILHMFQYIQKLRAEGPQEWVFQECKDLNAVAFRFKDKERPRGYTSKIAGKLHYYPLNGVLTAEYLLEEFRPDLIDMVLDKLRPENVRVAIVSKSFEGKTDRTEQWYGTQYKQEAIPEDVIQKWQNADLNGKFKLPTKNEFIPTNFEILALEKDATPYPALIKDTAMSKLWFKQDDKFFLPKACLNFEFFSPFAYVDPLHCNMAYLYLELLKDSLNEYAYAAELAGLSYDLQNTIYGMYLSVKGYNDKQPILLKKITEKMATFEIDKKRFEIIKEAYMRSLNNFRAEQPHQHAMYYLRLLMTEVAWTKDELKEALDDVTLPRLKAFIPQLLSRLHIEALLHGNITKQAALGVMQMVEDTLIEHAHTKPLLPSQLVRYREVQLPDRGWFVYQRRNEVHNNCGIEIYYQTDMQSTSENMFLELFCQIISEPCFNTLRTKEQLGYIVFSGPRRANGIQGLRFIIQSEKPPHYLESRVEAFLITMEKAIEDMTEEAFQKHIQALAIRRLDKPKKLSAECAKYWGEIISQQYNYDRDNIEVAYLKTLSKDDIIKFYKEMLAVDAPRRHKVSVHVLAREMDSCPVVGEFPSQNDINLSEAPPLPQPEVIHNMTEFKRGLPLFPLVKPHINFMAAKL
In words: Insulin competition with a-factor–based substrate on rat IDE. Format: biochemical. As to conditions: 100 µM compound; […] (IC50) insulin; 0.1 M KPi.

For assay [2], the target named is T1, rat IDE. In words: Thermal melt. Conditions: 100 µM compound; rat IDE 0.5 µM; 28 to 70 °C. The format is binding. Put shortly:
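Thermal shift: recombinant rat IDE (0.5 µM) with 5× SYPRO Orange in 0.1 M KPi pH 7.6, plus DMSO or compound (100 µM). Samples were held 60 min in the dark at room temperature under mineral oil, then heated 28–70 °C in 1–3 °C steps. Fluorescence was read at 465/590 nm. Tm came from a four-parameter variable-slope sigmoidal fit.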

The target of assay [3] is T1, rat IDE. In words: ATP effect on rat IDE activity and activators. The format is biochemical. Conditions: Tris/BSA, 1 mM ATP. In outline:
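Rat IDE (87.7 nM) with 50 µM a-factor–based internally quenched fluorogenic substrate in 50 mM Tris pH 7.5 containing BSA and 1 mM ATP. Compounds were used at optimal levels taken from Tris/BSA dose-response curves. ATP titration (0–10 mM) was also run in 0.1 M KPi pH 7.6 or Tris/BSA. Activity is % of water- or DMSO-treated control, n = 4.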

On to `O=S(=O)(O)CCCc1cccc2ccccc12` [Compound 1], for which the “ability to stimulate IDE activity in presence of insulin” value (“ability to stimulate IDE activity” below) on rat IDE [1] is listed as “retained their ability to stimulate IDE activity”. Take `O=S(=O)(O)c1cc(O)c2c(O)c(N=Nc3cccc4ccccc34)c(S(=O)(=O)O)cc2c1` [Compound 3]: at rat IDE [2], the “shift in thermal melting profile (Tm) of IDE” value was “substantial shift in the melting profile”. For the same compound, the “ability to stimulate IDE activity” value on rat IDE [1] is recorded as “retained their ability to stimulate IDE activity”. For the same compound, the “activation over the ATP-only condition” value on rat IDE [3] (compound 125 µM) is given as “approximately 25%”. Regarding `Nc1nc(SCc2ccccc2Cl)cc(C(=O)O)n1` [Compound 5], the “ability to stimulate IDE activity” value at rat IDE [1] is on record as “retained their ability to stimulate IDE activity”. For the same compound, the “% activity relative to ATP-only condition” value at rat IDE [3] (compound 500 µM) is greater than 250%.

As for `O=C(O)c1ccc(Oc2nc3ccccc3s2)cc1` [Compound 7], the “ability to stimulate IDE activity” value on rat IDE [1] is reported as “retained their ability to stimulate IDE activity”.
